Measurements published in ChEMBL document CHEMBL3817745, “Structure-Activity Relationship for the 4(3H)-Quinazolinone Antibacterials” (J Med Chem, 2016).
In brackets after ≈: the same amount, converted by molar mass.

Columns and labels:
Bacillus cereus = experiment: Antibacterial activity against Bacillus cereus ATCC 13061 incubated for 16 to 20 hrs by microdilution method; format: functional
How it was run: (§1)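 CLSI broth microdilution. 2-fold serial dilutions were made in cation-adjusted Mueller–Hinton broth, with 5% lysed horse blood added for Streptococcus strains, in triplicate. Inoculum 5×10^5 CFU/mL. Plates incubated 36 °C for 16–20 h. MIC taken as the lowest concentration visibly inhibiting growth.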

Staphylococcus aureus [1] = experiment: […] activity against methicillin-resistant Staphylococcus aureus NRS70; format: functional; details: read-out: MBC99.9
Staphylococcus aureus [2] = experiment: Bactericidal activity against methicillin-susceptible Staphylococcus aureus ATCC 29213 assessed as bacterial count at >=1 ug/ml (reference value: 1x10^6 CFU/ml); format: functional
[3] = Hemolytic activity against human RBC at 64 ug/ml relative to control; format: ADME, cell-based, Erythrocyte; details: erythrocyte
How it was run: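 Hemolysis was measured at a fixed 64 μg/mL on a 10% red-cell suspension from heparinized human blood. Triton-X served as the positive control, and results are given as percent hemolysis.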

Bacillus licheniformis = experiment: Antibacterial activity against Bacillus licheniformis ATCC 12759 incubated for 16 to 20 hrs by microdilution method; format: functional; how it was run: as §1
Acinetobacter baumannii = experiment: Antibacterial activity against Acinetobacter baumannii ATCC 17961 incubated for 16 to 20 hrs by microdilution method; format: functional; how it was run: as §1
Staphylococcus aureus [4] = experiment: Antibacterial activity against vancomycin/methicillin-resistant Staphylococcus aureus VRS1 clinical isolate incubated for 16 to 20 hrs by microdilution method; format: functional
Pseudomonas aeruginosa = experiment: Antibacterial activity against Pseudomonas aeruginosa […] incubated for 16 to 20 hrs by microdilution method; format: functional; how it was run: as §1
Staphylococcus aureus [5] = experiment: Antibacterial activity against methicillin-resistant Staphylococcus aureus NRS70 incubated for 16 to 20 hrs by microdilution method; format: functional
Mus musculus [6] = experiment: AUC (0 to last) in ICR mouse peritonitis model infected with methicillin resistant Staphylococcus aureus ATCC 27660 at 10 mg/kg, iv administered as single dose measured up to 8 hrs by UPLC analysis; format: ADME, organism-based; set-up: dose 10 mg/kg, time 0 - last, route intravenous; details: in vivo, 8 h
How it was run: (§2)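 Fast PK: female ICR mice (n = 2 per time point) given single tail-vein iv injection at 5, 10 or 20 mg/kg in 25% DMSO/65% propylene glycol/10% water (2.5, 5 or 10 mg/mL); terminal cardiac blood at 5 min, 40 min, 2, 4, 8 h; plasma analysed by UPLC with internal standard calibration.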

Enterococcus faecalis [7] = experiment: Antibacterial activity against vancomycin-resistant Enterococcus faecalis 99 clinical isolate incubated for 16 to 20 hrs by microdilution method; format: functional
Staphylococcus aureus [8] = experiment: […] activity against multidrug resistant Staphylococcus aureus ATCC 27660; format: functional; details: read-out: MBC99.9
Enterococcus faecium = experiment: Antibacterial activity against Enterococcus faecium NCTC 7171 incubated for 16 to 20 hrs by microdilution method; format: functional; how it was run: as §1
Staphylococcus aureus [9] = experiment: Antibacterial activity against mecA-positive methicillin/oxacillin/tetracycline-resistant Staphylococcus aureus ATCC 27660 incubated for 16 to 20 hrs by microdilution method; format: functional
Streptococcus pyogenes = experiment: Antibacterial activity against Streptococcus pyogenes ATCC 49399 incubated for 16 to 20 hrs by microdilution method; format: functional; how it was run: as §1
Klebsiella pneumoniae = experiment: Antibacterial activity against Klebsiella pneumoniae ATCC 700603 incubated for 16 to 20 hrs by microdilution method; format: functional; how it was run: as §1
[10] = Protein binding in human plasma at 20 uM after 2 hrs by UPLC based equilibrium dialysis method; format: ADME, cell-free
How it was run: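 Human plasma was tested by rapid equilibrium dialysis at a final compound concentration of 20 μM. Dialysis ran 2 h at 37 °C on an orbital shaker. Samples were quenched in acetonitrile with internal standard and quantified by UPLC with MRM detection. Triplicate, each measured in duplicate.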

HepG2 = experiment: Cytotoxicity against human HepG2 cells incubated for 16 hrs by XTT assay; format: cell-based; details: HepG2, 16 h
How it was run: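 HepG2 cells were tested with an XTT viability read-out, in triplicate. IC50 was obtained by nonlinear regression.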

Escherichia coli = experiment: Antibacterial activity against Escherichia coli ATCC 25922 incubated for 16 to 20 hrs by microdilution method; format: functional; how it was run: as §1
Staphylococcus aureus [11] = experiment: Antibacterial activity against mecA-positive multidrug resistant Staphylococcus aureus NRS119 incubated for 16 to 20 hrs by microdilution method; format: functional
Staphylococcus aureus [12] = experiment: Antibacterial activity against methicillin-susceptible Staphylococcus aureus ATCC 29213 incubated for 16 to 20 hrs by microdilution method; format: functional
Staphylococcus aureus [13] = experiment: Antibacterial activity against mecA-positive multidrug resistant Staphylococcus aureus NRS120 incubated for 16 to 20 hrs by microdilution method; format: functional
[14] = tested on: Staphylococcus epidermidis; experiment: Antibacterial activity against Staphylococcus epidermidis ATCC 35547 incubated for 16 to 20 hrs by microdilution method; format: functional; how it was run: as §1
Enterococcus faecalis [15] = experiment: Antibacterial activity against methicillin-susceptible Enterococcus faecalis ATCC 29212 incubated for 16 to 20 hrs by microdilution method; format: functional; how it was run: as §1
Staphylococcus aureus [16] = experiment: […] activity against methicillin-susceptible Staphylococcus aureus ATCC 29213; format: functional; details: read-out: MBC99.9
Staphylococcus aureus [17] = experiment: Antibacterial activity against methicillin resistant Staphylococcus aureus ATCC 27660 infected in ICR mouse model of peritonitis assessed as mouse survival at 5 mg/kg, iv administered at 30 mins and 4.5 hrs post infection measured for 48 hrs relative to control; format: functional
Streptococcus oralis = experiment: Antibacterial activity against Streptococcus oralis ATCC 9811 incubated for 16 to 20 hrs by microdilution method; format: functional; how it was run: as §1
Staphylococcus aureus [18] = experiment: Antibacterial activity against mecA-positive multidrug resistant Staphylococcus aureus COL NRS100 incubated for 16 to 20 hrs by microdilution method; format: functional
Klebsiella aerogenes = experiment: Antibacterial activity against Enterobacter aerogenes ATCC 35029 incubated for 16 to 20 hrs by microdilution method; format: functional; how it was run: as §1
Mus musculus [19] = experiment: AUC (0 to infinity) in ICR mouse peritonitis model infected with methicillin resistant Staphylococcus aureus ATCC 27660 at 10 mg/kg, po administered as single dose through gavage by UPLC analysis; format: ADME, organism-based; set-up: dose 10 mg/kg, route oral, time infinity; details: in vivo
How it was run: (§3)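 Female ICR mice, single 10 mg/kg oral gavage in 25% DMSO/55% propylene glycol/20% PBS (2.5 mg/mL); n = 3 per time point; terminal blood 0.5–30 h; plasma protein-precipitated with acetonitrile containing internal standard, quantified by UPLC-UV or MRM against mouse-plasma calibration curve (0–50 μg/mL).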

Mus musculus [20] = experiment: Tmax in ICR mouse peritonitis model infected with methicillin resistant Staphylococcus aureus ATCC 27660 at 10 mg/kg, po administered as single dose through gavage by UPLC analysis; format: ADME, organism-based; details: in vivo; how it was run: as §3
Mus musculus [21] = experiment: AUC (0 to infinity) in ICR mouse peritonitis model infected with methicillin resistant Staphylococcus aureus ATCC 27660 at 10 mg/kg, iv administered as single dose by UPLC analysis; format: ADME, organism-based; set-up: dose 10 mg/kg, time infinity, route intravenous; details: in vivo
[22] = Solubility of compound in water; format: physicochemical; details: buffer
Mus musculus [23] = experiment: Terminal half life in ICR mouse peritonitis model infected with methicillin resistant Staphylococcus aureus ATCC 27660 at 10 mg/kg, po administered as single dose through gavage by UPLC analysis; format: ADME, organism-based; details: in vivo; how it was run: as §3
[24] = Plasma concentration in ICR mouse neutropenic thigh model of methicillin-resistant Staphylococcus aureus NRS70 infection at 20 mg/kg, sc tid administered every 8 hrs starting from 1 hr post infection and measured 7 hrs post last dose by UPLC analysis; format: ADME, organism-based
How it was run: (§4)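 Neutropenic thigh model (cyclophosphamide 200 mg/kg ip, NRS70 im), sc doses at 1, 9 and 17 h; at 24 h cardiac blood and uninfected thigh taken (n = 8 per group); thigh homogenate supernatant and plasma acetonitrile-quenched with internal standard, analysed by UPLC with MRM detection.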

Mus musculus [25] = experiment: Clearance in ICR mouse peritonitis model infected with methicillin resistant Staphylococcus aureus ATCC 27660 at 10 mg/kg, iv administered as single dose measured up to 8 hrs by UPLC analysis relative to hepatic blood flow; format: ADME, organism-based; details: in vivo; how it was run: as §2
Mus musculus [26] = experiment: Terminal half life in ICR mouse peritonitis model infected with methicillin resistant Staphylococcus aureus ATCC 27660 at 10 mg/kg, iv administered as single dose by UPLC analysis; format: ADME, organism-based; details: in vivo
Mus musculus [27] = experiment: AUC (0 to last) in ICR mouse peritonitis model infected with methicillin resistant Staphylococcus aureus ATCC 27660 at 10 mg/kg, po administered as single dose through gavage measured after 30 hrs by UPLC analysis; format: ADME, organism-based; set-up: dose 10 mg/kg, time 0 - last, route oral; details: in vivo, 30 h; how it was run: as §3
Mus musculus [28] = experiment: Oral bioavailability in ICR mouse peritonitis model infected with methicillin resistant Staphylococcus aureus ATCC 27660 at 10 mg/kg administered as single dose through gavage by UPLC analysis; format: ADME, organism-based; details: in vivo; how it was run: as §3
Mus musculus [29] = experiment: T>MIC in ICR mouse at 10 mg/kg, po administered as single dose through gavage by UPLC analysis
[30] = Drug level in uninfected thighs of ICR mouse neutropenic thigh model of methicillin-resistant Staphylococcus aureus NRS70 infection at 20 mg/kg, sc tid administered every 8 hrs starting from 1 hr post infection and measured 7 hrs post last dose by UPLC analysis; format: ADME, organism-based; details: read-out: Drug uptake; how it was run: as §4
Mus musculus [31] = experiment: T>MIC in ICR mouse at 10 mg/kg, iv administered as single dose by UPLC analysis
Mus musculus [32] = experiment: Cmax in ICR mouse peritonitis model infected with methicillin resistant Staphylococcus aureus ATCC 27660 at 10 mg/kg, po administered as single dose through gavage measured at 0.5 hrs post dose by UPLC analysis; format: ADME, organism-based; set-up: dose 10 mg/kg, route oral; details: in vivo; how it was run: as §3
Mus musculus [33] = experiment: Volume of distribution in ICR mouse peritonitis model infected with methicillin resistant Staphylococcus aureus ATCC 27660 at 10 mg/kg, iv administered as single dose measured up to 24 hrs by UPLC analysis; format: ADME, organism-based; details: in vivo, 24 h

SMILES: C#Cc1ccc(/C=C/c2nc3ccccc3c(=O)n2-c2cccc(C(=O)O)c2)cc1
- MIC (Bacillus cereus): 128 µg/mL (≈ 326 µM)
- MBC (Staphylococcus aureus [1]): 0.5 µg/mL (≈ 1.27 µM)
- Activity (Staphylococcus aureus [2]): <=500 CFU/ml
- Activity [3]: < 1%
- MIC (Bacillus licheniformis): 128 µg/mL (≈ 326 µM)
- MIC (Acinetobacter baumannii): ≥ 16 µg/mL
- MIC (Staphylococcus aureus [4]): 0.5 µg/mL (≈ 1.27 µM)
- MIC (Pseudomonas aeruginosa): ≥ 16 µg/mL
- MIC (Staphylococcus aureus [5]): 0.03 µg/mL (≈ 0.0764 µM)
- AUClast (Mus musculus [6]): 1540 µg·min/mL
- MIC (Enterococcus faecalis [7]): 128 µg/mL (≈ 326 µM)
- MBC (Staphylococcus aureus [8]): 1 µg/mL (≈ 2.55 µM)
- MIC (Enterococcus faecium): > 128 µg/mL
- MIC (Staphylococcus aureus [9]): 0.06 µg/mL (≈ 0.153 µM)
- MIC (Streptococcus pyogenes): 128 µg/mL (≈ 326 µM)
- MIC (Klebsiella pneumoniae): ≥ 16 µg/mL
- PPB [10]: 99.6%
- IC50 (HepG2): 82 µg/mL (≈ 209 µM)
- MIC (Escherichia coli): ≥ 16 µg/mL
- MIC (Staphylococcus aureus [11]): 0.06 µg/mL (≈ 0.153 µM)
- MIC (Staphylococcus aureus [12]): 0.03 µg/mL (≈ 0.0764 µM)
- MIC (Staphylococcus aureus [13]): 0.5 µg/mL (≈ 1.27 µM)
- MIC [14]: 8 ng/mL (≈ 0.0204 µM)
- MIC (Enterococcus faecalis [15]): > 128 µg/mL
- MBC (Staphylococcus aureus [16]): 0.125 µg/mL (≈ 0.319 µM)
- Efficacy (Staphylococcus aureus [17]): >50%
- MIC (Streptococcus oralis): 128 µg/mL (≈ 326 µM)
- MIC (Staphylococcus aureus [18]): 0.25 µg/mL (≈ 0.637 µM)
- MIC (Klebsiella aerogenes): ≥ 16 µg/mL

SMILES: C#Cc1ccc(/C=C/c2nc3ccccc3c(=O)n2-c2cccc(C(=O)[O-])c2)cc1.[Na+]
- AUC (Mus musculus [19]): 582 µg·min/mL
- Tmax (Mus musculus [20]): 30 min
- AUC (Mus musculus [21]): 1570 µg·min/mL
- solubility [22]: 1.5 mg/mL
- beta t1/2 (Mus musculus [23]): 6.6 h
- concentration at 7 h [24]: 2430 ng/mL
- CL (Mus musculus [25]): < 10%
- beta t1/2 (Mus musculus [26]): 6.5 h
- AUClast (Mus musculus [27]): 552 µg·min/mL
- F (Mus musculus [28]): 37%
- T>MIC (Mus musculus [29]): 30 h
- concentration at 7 h [30]: 220 ng/mL
- T>MIC (Mus musculus [31]): 24 h
- Cmax (Mus musculus [32]): 2.7 µg/mL
- Vd (Mus musculus [33]): 3.58 L/kg
